Published values of several laboratories.
Each line is one published result; the experiments were not run side by side.
Target: Serine/threonine-protein kinase PAK 3 (PAK3, Homo sapiens, UniProt O75914)

With `Cc1sc(C(=O)NC2COC2)cc1-n1cc(NC(=O)Nc2c(F)cccc2Cl)cn1` the remaining activity was 114% (enzyme activity, inhibitor; 10 µM).
The remaining binding of `CCCOc1ccc([C@H]2[C@H](C(=O)O)[C@@H](c3ccc4c(c3)OCO4)CN2CC(=O)Nc2c(CC)cccc2CC)cc1` is reported as 100% (cell-free assay, competition with immobilised ligand; 1 µM).
For `O=C(Nc1cnn(-c2csc(C(=O)NC3COC3)c2)c1)Nc1c(F)cccc1Cl`, the remaining activity was 64.2% (enzyme activity, inhibitor; 5 µM).
`N#CC1(c2ccccn2)CCN(Cc2cc(C(=O)N3CCCC3)c(=O)n3ccccc23)CC1` gave a remaining binding of 100% (cell-free assay, competition with immobilised ligand; 1 µM).
The inhibition of `COc1cc2ncnc(Nc3ccc(Oc4ccccc4)cc3C)c2cc1OC` is reported as 3% (enzyme activity, inhibitor; 1 µM).
With `Cc1ccc(C(=O)Nc2ccc(CN3CCN(C)CC3)c(C(F)(F)F)c2)cc1C#Cc1cnc2cccnn12` the remaining activity was 3.6% (enzyme activity, inhibitor; 23.5 nM).
The inhibition of `Cc1ccc(Nc2nccc(N(C)c3ccc4c(C)n(C)nc4c3)n2)cc1S(N)(=O)=O` is reported as 61% (enzyme activity, inhibitor; 10 µM).
The inhibition of `CN1CC(Oc2cnc(C#N)cc2-c2ccn3nc(NC(=O)C4CC4)cc3c2)C1` is reported as -10% (enzyme activity, inhibitor; 1 µM).
For `O=C1Nc2ccc(Cl)cc2C1=Cc1cc(Cl)c(O)c(Cl)c1`, the remaining signal was 94.3% (cell-free assay; 0.5 µM).
With `Cn1cc(Cl)c2c(Oc3c(F)cc(Nc4cc(Cl)nc(N)n4)cc3F)ccnc21` the remaining binding was 100% (cell-free assay, competition with immobilised ligand; 0.1 µM).
The remaining signal of `COc1cc2ncnc(Nc3ccc(F)c(Cl)c3)c2cc1OCCCN1CCOCC1` is reported as 106% (cell-free assay; 0.5 µM).
With `COc1ccccc1N1CCN(c2ncnc3[nH]nc(Br)c23)CC1` the inhibition was -12% (enzyme activity, inhibitor; 1 µM).
With `CC(C)CC(=O)N1CCc2nc(-c3ccc(Br)cc3)nc(N(C)Cc3ccccc3)c2C1` the remaining binding was 100% (cell-free assay, competition with immobilised ligand; 0.1 µM).
`CCCOc1ccc(OC)c(F)c1C(=O)c1ccc(C(=O)N[C@@H]2CNC[C@H]2NC(=O)c2ccc3[nH]ncc3c2)cc1` has a remaining activity of 51% (enzyme activity, inhibitor; 10 µM).
With `Cc1ccc(C(=O)NCc2ccsc2)cc1C#Cc1cn(C(C)C)c2ncnc(N)c12` the activity vs control was 78% (enzyme activity, inhibitor; 1 µM).
The remaining binding of `CN(C)CC#Cc1ccc(OCCCc2sc(N3CCc4cccc(C(=O)Nc5nc6ccccc6s5)c4C3)nc2C(=O)O)c(F)c1` is reported as 97% (cell-free assay, competition with immobilised ligand; 1 µM).
For `N#CCCc1ccc2c(c1)-c1[nH]c3ccc([N+](=O)[O-])cc3c1CC(=O)N2`, the remaining signal was 97.1% (cell-free assay; 0.5 µM).
With `CC(C)(C)c1nc2c(s1)c1nc(N)ncc1c1ccc(NS(=O)(=O)c3c(F)cccc3F)c(F)c12` the remaining activity was 87% (enzyme activity, inhibitor, radiometric; 1 µM).
